# According to the EternaBench riboswitch data:
# Tested on: MS2 coat protein
# Test: apparent Kd, MS2 coat protein; higher = weaker binding; RNA-MaP array; FMN 200 µM where present
# Outline: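 Binding was read on Illumina sequencing-chip clusters where stalled E. coli RNA polymerase had transcribed each design. A titration of SNAP-549-labelled MS2 coat protein began at 0.7 or 1.5 nM and doubled to 3 µM, once without ligand and once with constant ligand, in 100 mM Tris-HCl pH 7.5, 80 mM KCl, 4 mM MgCl2, BSA, DTT, yeast tRNA and Tween-20. The apparent Kd is the median of filtered per-cluster binding-curve fits, based on green signal normalised to red-channel RNA signal and control-cluster median Fmax.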
# [1] = designed as: OFF switch for flavin mononucleotide, no ligand
# [2] = ligand present: flavin mononucleotide, designed as: OFF switch for flavin mononucleotide
# [3] = designed as: ON switch for flavin mononucleotide, no ligand
# [4] = ligand present: flavin mononucleotide, designed as: ON switch for flavin mononucleotide
Sequence,apparent Kd [1] [µM],apparent Kd [2] [µM],apparent Kd [3] [µM],apparent Kd [4] [µM]
CUCGUGUAAGGAUAUGCGAGCCACGGAAAUAAAACGUGGAGGUAGAAGGUACAUGAGGAUCACCCAUGUAAAAC,0.0254,0.0853,,
GUGAACCGUAGGUCGUUGGCUGCACAGGAUAUGAAGGCGUACAUGAGGAUCACCCAUGUUCCCUAUCAGAAGGGUGACAGGAAA,,,0.00681,0.00541
GUCGUGUCAGGAUAUACGUUUGUUUCUUUUUUUGUUGUUUAGUAGAAGGGACAUGAGGAUCACCCAUGUUUGUU,0.0294,0.0474,,
AAAUAACCUAGCAAAAUUUCCUAACAUGAGGAUCACCCAUGUAGAAGGCUGUCCUAAAAUAGGACAGAGGAUAUACGUGCUAGG,0.00501,0.007,,
GGAAAACAUGAGGAUCACCCAUGUGAAAACGUGGGAGGAUAUGGAUGGAAACCAUACUGUCCAGAAGGCCCAUGUC,,,0.0676,0.0189
CGGGUCUGAGGAUAUCCAUCUUCAUACAUGAGGAUCACCCAUGUUUACCCUUGGGUUCCCGGAGAAGGCAGUUUUC,0.0609,0.0564,,
GUGCAUACGUGAGGAUAUGUAUUAGAUAGUGGUACAGAAGGCAUGUCAGAUGACAUGAGGAUCACCCAUGUUGGCAAAAUGCGC,,,0.0475,0.0102
CCGGAACAUGAGGAUCACCCAUGUGAGGAUAUCGUACGUUCGUCGAUAGACGAUCGUACGAGAAGGCACGCCGG,0.0182,0.0173,,
GUAGUGUAUGUAGGAUAUGUGAAGGAAACAUUUACAGAAGGACAUGAGGAUCACCCAUGUAUUUCAGUCACCAAUGUGACUGAU,0.0247,0.0434,,
AAAAAUCGAGGAUAUACAUGAGGAUCACCCAUGUGGGACCAAGAAAACACAAAAGAAAGUAGAAGGCGAUAAAA,0.0292,0.113,,
UGUUUUCGAGGAUAUACAUGAGGAUCACCCAUGUGGAUUCACACUGACAGUUCCUUUUGUAGAAGGUGAUAGGC,0.124,0.17,,
GCGAUGUUAGGAUAUACAUGAGGAUCACCCAUGUUCAGACUGAGCCUAGAGCGUCUAUGUAGAAGGGACUCGCA,0.0272,0.0431,,
GCGUAUAUAAGAUUUAUAAAACAGUCAGAAGGUGAUAAGACGACAUGAGGAUCACCCAUGUAAUUCAAGGAUAUGAUCAUACGC,,,0.0543,0.0233
AAGAAGGCAGGAUAUACAAAAUAAAAGAAAAGAAAGAAAGAACAUGAGGAUCACCCAUGUAGAAGGGUCAAGAA,0.0593,0.0661,,
GUUAAGUGAGGAUAUGGUGAGUAGUGCCUGAGCGCUGCUCACCAGAAGGCACAUGAGGAUCACCCAUGUAUAGC,0.0157,0.028,,
CCUAAACAUGAGGAUCACCCAUGUGAGGAUAUGAUGCAGCAGUGGUCUACGCUGUGCAUCAGAAGGUACAUGGU,0.0808,0.12,,
GUAGCAUACCGAGGAUAUUCAUAGCGGAAACGCACAUGAGGAUCACCCAUGUGGCGAAAGCCUUGGGAGAAGGCGGAAUGCUAC,,,0.118,0.0181
AAUAAACUCACAGGAUAUAGCAGAGGUCGCGUGAACUUACAGACGACGAUGCUAGAAGGGUGACCACAUGAGGAUCACCCAUGU,,,0.591,0.151
UUGCUACAUGAGGAUCACCCAUGUCAGGAUAUAGUGCAUAGCGUGGAAGCUCUGUCGAUUAGAAGGGACUGUCU,0.0253,0.0274,,
CUUUUGUGAGGAUAUUAGUAGUAAAUAAAUAAAAUUACUACUGAGAAGGCACAUGAGGAUCACCCAUGUUCCUC,0.0337,0.317,,
UGGUGAAGUGUAGGAUAUGGAGAUGGGUUUUGGCCAGAAGGACAUGAGGAUCACCCAUGUGGUAGAGGGUUGGUGGUAGCUCCU,0.0362,0.0317,,
UGGUUGUGAGGAUAUACGUUUUUUAACUCUUGUUUUAUACUGUAGAAGGCACAUGAGGAUCACCCAUGUUACGU,0.0224,0.026,,
GUUGGCGUAGAAGGAUAUUGGUGAUGCGUCUUGUACAUGAGGAUCACCCAUGUCACUCUGCACGCCGAGAAGGUCUGCAAAUGG,,,0.11,0.0876
